Screening data deposited in PubChem by several laboratories.
PAFAH1B2 inh – PAFAH1B2 (human) inhibition; AID 492953; recombinant PAFAH1B2, FP-rhodamine activity probe, fluorescence polarization; inhibition, % at 3.39 µM; hit rate 1.2% among 340,000;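 active = inhibition above the mean of all tested compounds plus 3 SD, cut at about 24% in these data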;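 also: 0% = enzyme with DMSO and 100% = wells lacking PAFAH1B2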
PAFAH1B3 inh – inhibitors of human PAFAH1B3; recombinant PAFAH1B3, FP-rhodamine probe, fluorescence polarization; inhibition, % at 3.39 µM; hit rate 0.28% among 340,000;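 active = inhibition above the screen-wide average of all tested compounds plus 3 SD, cut at about 25% in these data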;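 also: 0% = enzyme with DMSO only and 100% = wells lacking PAFAH1B3 protein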
TDP2 absorb – TDP2 (human) inhibition, absorbance primary screen. hit rate 0.34% among 370,000. O95551. inhibition, % at 12.8 µM. AID 720702. recombinant TDP2, T5PNP hydrolysis, p-nitrophenol absorbance 415 nm;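 active = inhibition above the mean of all tested compounds plus 3 SD, set per campaign, cut at about 25% in these data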;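 also: 0% = DMSO with enzyme and 100% = buffer with substrate but no TDP2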
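Test system: human TDP2 enzyme; Input: 120 nM TDP2 per well; Buffer or medium: Mg2+-containing Tris-HCl buffer, pH 7.5; Reagent: 5 mM T5PNP; Dosing: 12.8 µM single point, 1% DMSO; Incubation: reaction 2 h, 37 °C; Detection: p-Nitrophenol epi absorbance; Read-out: % inhibition relative to enzyme-containing and enzyme-free wells; Replicates: single well per compound.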
PAFAH2 FP inh – PAFAH2 (human) inhibition; recombinant PAFAH2, FP-rhodamine activity probe, fluorescence polarization; hit rate 0.99% among 340,000; Q99487; inhibition, % at 3.39 µM;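 active = inhibition above the mean over all tested compounds plus 3 SD, cut at about 30% in these data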;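 also: inhibitors block probe labeling of enzyme so polarization drops; 0% = enzyme with DMSO and 100% = wells lacking PAFAH2 protein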
Apaf-1 inh – inhibitors of human Apaf-1 apoptosome. O14727. reconstituted apoptosome caspase-3 activity, DEVD-Rh110 fluorescence. inhibition, % at 20 µM. hit rate 0.71% among 330,000; active = inhibition of at least 40% at 20 µM;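 also: plate controls were DMSO wells for no effect and DEVD-CHO caspase inhibitor wells for full effect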
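Material: reconstituted apoptosome with Apaf-1, cytochrome c, caspase-9, procaspase-3, dATP; medium: pH 7.5 Hepes buffer with CHAPS, BSA, DTT; also added: cytochrome c and DEVD-Rh110 substrate; timing: 30 min plus 50 min, RT; signal: Rh110 fluorescence intensity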
PAFAH2 confirm – PAFAH2 (human) inhibition, confirmed; shares compounds with PAFAH2 FP inh; recombinant PAFAH2, FP-rhodamine activity probe, fluorescence polarization; inhibition, % at 3.39 µM; hit rate 65% among 2,300;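 active = mean inhibition over three repeats above a set limit taken from the earlier primary screen, cut at about 30% in these data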;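 also: inhibitor blocks binding of rhodamine activity probe so polarization falls; 0% = enzyme with DMSO and 100% = wells lacking PAFAH2 protein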
Active calls of the source: *; nt = no result given. Sampled rows, rich in hits. Any-hit rate of the full collection: about 2.3%.

SMILES	PAFAH1B2 inh	PAFAH1B3 inh	TDP2 absorb	PAFAH2 FP inh	Apaf-1 inh	PAFAH2 confirm
CC(C)CN1C(=O)[C@@]2(CC(=O)N(C)C2c2ccccc2)c2cc(-n3cc(CCCC#N)nn3)ccc21 (stereo partly specified)	nt	nt	-4	nt	nt	nt
CC(C)(C)OC(=O)C[C@@H]1C/C=C\C[C@@H](CC(=O)N[C@H](CO)Cc2ccccc2)C(=O)NC[C@H](c2ccccc2)OC1=O	4	3	1	1	16	nt
Cc1cccc(C)c1-n1c(C)cc(/C=N/NC(=O)CSc2ncccn2)c1C	3	1	0	38*	8	24
CC1=Nc2cccc3cccc(c23)N1	-4	7	1	-1	13	nt
C=CCN(CC#Cc1ccccc1)Cc1ccc2c(c1)OCO2	nt	nt	-3	nt	nt	nt
O=C(NC1CCCCN(Cc2ccc(OC(F)(F)F)cc2)C1=O)c1ccc(F)c(F)c1 (stereo unspecified)	nt	nt	6	nt	nt	nt
COc1ccc(NC(=O)c2sc(NC(=O)COc3ccccc3)nc2C)cc1	1	7	0	5	3	nt
Cn1cnnc1Sc1ccc(C(=O)OCC(=O)Nc2ccccc2)cc1[N+](=O)[O-]	0	0	8	59*	3	41*
Cc1ccc(Cn2cc(CN3[C@H](C)COc4cc(Br)ccc4S3(=O)=O)nn2)cc1	nt	nt	6	nt	nt	nt
O=C(COC(=O)/C=C/c1cccs1)Nc1ccc2ccccc2c1	4	-2	5	56*	10	51*
O=C(Nc1cccc(-c2csc(Nc3cccc(C(F)(F)F)c3)n2)c1)c1cc([N+](=O)[O-])cc(C(F)(F)F)c1	-6	7	9	30*	-12	-9
CC(C)CSC1=NSC2=NC(=O)/C(=C\c3coc4ccccc4c3=O)C(=N)N12	23	21	1	36*	12	22
COc1ccccc1CNC(=O)COC(=O)c1ccc(NC(N)=O)cc1	2	-3	-1	56*	-11	52*
COc1ccc(NC(=O)COC(=O)C23CC4CC(CC(Cl)(C4)C2)C3)c(OC)c1	14	4	8	1	17	nt
COc1ccc(/C=C/C(=O)OCC(=O)NC2CCCC(C)C2C)cc1S(=O)(=O)N1CCOCC1 (stereo unspecified)	2	-1	1	67*	-1	75*
Cc1c(Cl)cccc1N=Cc1ccc([N+](=O)[O-])s1	13	13	2	71*	39	8
COC(=O)c1cn(-c2ccc(-c3noc4c3C(=O)N(CC(=O)N3CCOCC3)CC4)cc2)nn1	nt	nt	-5	nt	nt	nt
CCOC(=O)NC[C@@]1(C(=O)OC)CC(=O)N(C)[C@@H]1c1ccccc1	nt	nt	9	nt	nt	nt
O=C(CC12CC3CC(CC(C3)C1)C2)NCC(=O)N1CCc2ccccc2C1	12	9	9	81*	10	71*
Fc1ccc(-c2cc(-c3nnc4sc(-c5cccs5)nn34)[nH]n2)cc1	nt	nt	0	nt	nt	nt
C[C@@H]1COc2cc(N3CCCCC3)ccc2S(=O)(=O)N1	nt	nt	5	nt	nt	nt
Cc1nc(C)c(C(=O)OCC(=O)NCc2ccccc2)s1	1	11	5	32*	-5	20
O=C(COC(=O)/C=C/c1ccc(Cl)cc1)NC1CCCC1	6	6	-7	64*	-3	67*
CCN(CC(=O)Nc1ccc(NC(C)=O)cc1)C(=O)c1ccc(N2CCC(C)CC2)c([N+](=O)[O-])c1	2	2	7	0	11	nt
CCN(CC)c1cc2nonc2c2nonc12	-4	7	-9	1	-15	nt
O=C(Cc1cccc2ccccc12)NN1C(=O)/C(=C\c2cccnc2)SC1=S	3	0	-8	-8	-21	nt
O=S1(=O)N[C@@H](Cc2ccccc2)COc2cccc(N3CCCC3)c21	nt	nt	-12	nt	nt	nt
COc1ccccc1CNC(=O)COC(=O)c1ccc(N2CCCC2=O)cc1	8	7	-7	60*	1	46*
O=C(COC(=O)c1c2c(nc3ccccc13)/C(=C/c1ccco1)CC2)NC1CCCC1	4	18	0	36*	nt	7
